Measurements reported in ChEMBL document CHEMBL1130629, “Fused aminotetralins: novel antagonists with high selectivity for the dopamine D3 receptor” (Bioorg Med Chem Lett, 1998).

Experiments:
D(2) dopamine receptor [1] = molecular target: T1, D(2) dopamine receptor (Homo sapiens, UniProt P14416); test: Binding affinity at Dopamine receptor D2 expressed in CHO cells by [125I]iodosulpiride displacement.; type: cell-based
D(3) dopamine receptor = D(3) dopamine receptor (Homo sapiens, UniProt P35462); test: Binding affinity at Dopamine receptor D3 expressed in CHO cells by [125I]iodosulpiride displacement.; type: cell-based
[2] = Compound was evaluated for the rate of clearance in rat upon intravenous administration.; type: ADME, organism-based; conditions: in vivo
Summary of the method: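 Relative blood clearance measured at steady state. Compound dissolved in 5% (w/v) aqueous glucose with 2% (v/v) DMSO and 10% Encapsin HPB, target concentration 0.2 mg free base/ml. Given to rats as a constant-rate iv infusion over 12 h at a target 1 mg free base/kg/h, n = 3. Serial blood samples taken over the last 2 h to confirm steady state, then terminal exsanguination. Parent compound in blood measured by LC/MS/MS.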

D(2) dopamine receptor [3] = molecular target: T1, D(2) dopamine receptor; test: Displacement of [125I]iodosulpiride from Dopamine receptor D2 expressed in CHO cells; type: cell-based

Sequence of D(3) dopamine receptor (P35462 whole entry): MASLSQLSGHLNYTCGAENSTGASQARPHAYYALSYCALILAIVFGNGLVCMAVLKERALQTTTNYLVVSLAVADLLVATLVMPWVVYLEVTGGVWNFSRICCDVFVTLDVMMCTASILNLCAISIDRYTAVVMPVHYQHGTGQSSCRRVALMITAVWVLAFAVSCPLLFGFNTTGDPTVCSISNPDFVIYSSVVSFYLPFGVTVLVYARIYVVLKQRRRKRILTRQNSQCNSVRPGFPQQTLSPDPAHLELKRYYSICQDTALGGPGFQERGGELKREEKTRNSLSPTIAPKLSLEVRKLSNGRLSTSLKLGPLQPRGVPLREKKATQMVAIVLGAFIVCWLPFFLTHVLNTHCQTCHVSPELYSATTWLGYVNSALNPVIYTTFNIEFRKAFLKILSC
T1 sequence (P14416 whole entry): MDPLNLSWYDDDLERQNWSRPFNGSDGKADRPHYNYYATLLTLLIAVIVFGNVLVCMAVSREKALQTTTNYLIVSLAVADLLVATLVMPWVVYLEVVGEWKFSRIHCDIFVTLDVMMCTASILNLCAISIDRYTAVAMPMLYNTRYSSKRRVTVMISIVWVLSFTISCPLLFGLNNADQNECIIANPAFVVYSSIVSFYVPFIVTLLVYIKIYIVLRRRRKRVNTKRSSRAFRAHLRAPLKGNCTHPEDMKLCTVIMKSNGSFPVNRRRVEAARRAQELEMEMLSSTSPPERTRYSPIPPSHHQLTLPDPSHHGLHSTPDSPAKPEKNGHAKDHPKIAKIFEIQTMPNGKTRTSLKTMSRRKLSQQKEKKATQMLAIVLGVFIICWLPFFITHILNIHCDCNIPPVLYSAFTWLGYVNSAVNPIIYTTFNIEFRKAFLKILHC

| Compound | Ki (D(2) dopamine receptor [1]) [nM] | Ki (D(3) dopamine receptor) [nM] | clearance [2] [mL/min/kg] | Ki (D(2) dopamine receptor [3]) [nM] |
| --- | --- | --- | --- | --- |
| CS(=O)(=O)Oc1ccc2c(c1)CC[C@H]1[C@H]2CCN1CCCCNC(=O)c1ccc(-c2ccccc2)cc1 | 1000 | 50.1 | – | – |
| O=C(NCCCCN1CC[C@H]2c3ccc(O)cc3CC[C@@H]21)c1ccc(-c2ccccc2)cc1 | 316 | 12.6 | – | – |
| CS(=O)(=O)Oc1cccc2c1CC[C@H]1[C@H]2CCCN1CCCCNC(=O)c1ccc(-c2ccccc2)cc1 | 251 | 6.31 | – | – |
| CS(=O)(=O)Oc1cccc2c1CC[C@H]1[C@H]2CCN1CCCCNC(=O)c1ccc(-c2ccccc2)cc1 | 316 | 5.01 | – | – |
| CS(=O)(=O)Oc1cccc2c1CC[C@H]1[C@@H]2CCCN1CCCCNC(=O)c1ccc(-c2ccccc2)cc1 | 398 | 251 | – | – |
| O=C(NCCCCN1CC[C@H]2c3ccccc3CC[C@@H]21)c1ccc(-c2ccccc2)cc1 | 501 | 15.8 | – | – |
| COc1cccc2c1CC[C@H]1[C@H]2CCCN1CCCCNC(=O)c1ccc(-c2ccccc2)cc1 (single isomer, unassigned) | 501 | 7.94 | – | – |
| CS(=O)(=O)Oc1cccc2c1CC[C@@H]1[C@@H]2CCCN1CCCCNC(=O)c1ccc(-c2ccccc2)cc1 [listing 1 of 2 here] | 316 | 10 | 61 | – |
| CS(=O)(=O)Oc1ccc2c(c1)CC[C@H]1[C@H]2CCCN1CCCCNC(=O)c1ccc(-c2ccccc2)cc1 | 2000 | 200 | – | – |
| O=C(NCCCCN1CCC[C@@H]2c3ccccc3CC[C@@H]21)c1ccc(-c2ccccc2)cc1 | – | 251 | – | 794 |
| CS(=O)(=O)Oc1cccc2c1CC[C@@H]1[C@@H]2CCCN1CCCCNC(=O)c1ccc(-c2ccccc2)cc1 [listing 2 of 2 here] | 1260 | 1260 | – | – |
| O=C(NCCCCN1CC[C@@H]2c3ccccc3CC[C@@H]21)c1ccc(-c2ccccc2)cc1 | 501 | 50.1 | 59 | – |
| COc1cccc2c1CC[C@@H]1[C@@H]2CCCN1CCCCNC(=O)c1ccc(-c2ccccc2)cc1 | 794 | 794 | – | – |
| O=C(NCCCCN1CC[C@H]2c3cccc(O)c3CC[C@@H]21)c1ccc(-c2ccccc2)cc1 | 63.1 | 2 | – | – |
| O=C(NCCCCN1CCC[C@@H]2c3ccccc3CC[C@H]21)c1ccc(-c2ccccc2)cc1 | 501 | 15.8 | 46 | – |
| O=C(NCCCCN1CCC[C@H]2c3ccc(O)cc3CC[C@@H]21)c1ccc(-c2ccccc2)cc1 | 501 | 7.94 | – | – |
| COc1cccc2c1CC[C@H]1[C@H]2CCN1CCCCNC(=O)c1ccc(-c2ccccc2)cc1 | 631 | 15.8 | – | – |
| CCCN(CCCCNC(=O)c1ccc(-c2ccccc2)cc1)C1CCc2c(Cl)cccc2C1 (stereo not drawn) | – | – | 96 | – |
